Tests used:
[1] = biological target: vasopressin2 receptor (V2R) (Homo sapiens, UniProt P30518); experiment: V2R/βarr2-GFP aggregation control assay; format: cell-based; details: arginine vasopressin stimulated cells; Supplementary Figure 3
[2] = Storage stability in solution; format: physicochemical; details: room temperature, DMSO or methanolic solution, 1 week
[3] = biological target: wild-type Smo (Homo sapiens, UniProt Q99835); format: binding; details: 25 nM [3H]-cyclopamine; competitor 0 – 10 µM
Chain of wild-type Smo (Q99835 28-787): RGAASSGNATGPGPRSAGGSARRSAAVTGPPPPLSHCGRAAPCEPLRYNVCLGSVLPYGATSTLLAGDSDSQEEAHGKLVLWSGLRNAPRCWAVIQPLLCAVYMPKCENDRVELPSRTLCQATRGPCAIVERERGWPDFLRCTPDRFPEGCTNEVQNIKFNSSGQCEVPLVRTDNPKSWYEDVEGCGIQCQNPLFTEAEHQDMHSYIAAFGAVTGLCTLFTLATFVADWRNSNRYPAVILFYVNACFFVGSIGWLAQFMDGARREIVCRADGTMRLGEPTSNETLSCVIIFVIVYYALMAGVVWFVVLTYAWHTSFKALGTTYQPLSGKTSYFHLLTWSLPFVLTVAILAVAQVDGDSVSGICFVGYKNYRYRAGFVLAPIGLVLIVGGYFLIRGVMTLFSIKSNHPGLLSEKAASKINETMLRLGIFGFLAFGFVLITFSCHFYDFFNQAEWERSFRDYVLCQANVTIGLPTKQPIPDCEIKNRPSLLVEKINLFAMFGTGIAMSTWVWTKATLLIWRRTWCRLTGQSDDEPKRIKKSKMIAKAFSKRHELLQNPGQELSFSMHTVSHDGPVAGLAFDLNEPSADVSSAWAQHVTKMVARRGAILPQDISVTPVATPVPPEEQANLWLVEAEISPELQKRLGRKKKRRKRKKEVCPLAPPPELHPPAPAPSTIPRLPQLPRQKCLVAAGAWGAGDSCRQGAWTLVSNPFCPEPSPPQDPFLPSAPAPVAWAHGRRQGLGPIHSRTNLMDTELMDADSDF

[4] = biological target: Smo-D473H mutant receptor (Homo sapiens, UniProt Q99835, D473H); format: binding; details: for displacement of [3H]-cyclopamine from Smo-D473H: U2OS cells overexpressing Smo-D473H, competitor up to 10 µM
Chain of Smo-D473H mutant receptor (Q99835 28-787 D473H): as the sequence (Q99835 28-787) above, with D446H counted along it

[5] = system: Hh-dependent hair growth; experiment: Hh-dependent hair regrowth after depilation; format: in vivo, mouse; details: C57BL female mice, topical 30 µl of 0.5 mM daily for 2 weeks
In short: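 Eight-week-old female C57BL/6 mice in telogen phase had the dorsum shaved. The lower half of the shaved area was depilated with Nair for 2 min and rinsed with water. Test compound in 95% acetone/5% DMSO, or vehicle alone, was applied topically to the depilated skin. Brief 3% isoflurane anaesthesia was used for all procedures. Five mice per group; hair regrowth assessed at 2 weeks.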

[6] = system: Smo-633 receptor and βarr2-GFP; experiment: Smo/βarr2-GFP translocation primary high-throughput confocal imaging assay; format: cell-based; details: U2OS cells stably expressing Smo-633 and βarr2-GFP; 5 µM, 6 hours
[7] = system: Shh-induced Gli reporter activity; details: 1 µM concentration; cited from earlier work

Chain of vasopressin2 receptor (V2R) (P30518 whole entry, species assumed): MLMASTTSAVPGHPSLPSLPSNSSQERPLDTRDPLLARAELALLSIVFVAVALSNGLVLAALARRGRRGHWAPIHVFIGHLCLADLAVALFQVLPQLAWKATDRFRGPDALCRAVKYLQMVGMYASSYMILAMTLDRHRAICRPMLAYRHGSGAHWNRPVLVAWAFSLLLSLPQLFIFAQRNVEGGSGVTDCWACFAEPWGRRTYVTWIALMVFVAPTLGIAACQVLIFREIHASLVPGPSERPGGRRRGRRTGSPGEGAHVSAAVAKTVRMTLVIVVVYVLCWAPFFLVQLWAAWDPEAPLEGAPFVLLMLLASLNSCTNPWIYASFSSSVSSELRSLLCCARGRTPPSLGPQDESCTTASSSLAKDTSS

SMILES	aggregation of V2R and βarr2-GFP [1]	activity after storage in solution [2]	displacement of [3H]-cyclopamine from wild-type Smo [3]	displacement of [3H]-cyclopamine from Smo-D473H [4]	right shift in affinity, SmoD473H versus wild-type Smo ([4]; ratio of Ki mutant / wild-type)	Hh-induced hair growth [5]	inhibition of intracellular βarr2-GFP aggregation [6]	binding affinity to the mutant receptor (Ki not determinable) ([4]; Smo-D473H, up to 10 uM)	inhibition of Gli-reporter activity at 1 µM [7]
O=C(NC1CCN(Cc2ccc(N3CCC(NC(=O)c4cccc(-c5cccnc5)c4)CC3)nc2)CC1)c1cccc(-c2cccnc2)c1 [Compound A8]	not inhibited	retained activity	completely displaced	completely displace	approximately 13 fold	largely inhibited	confirmed	–	–
CS(=O)(=O)c1ccc(C(=O)Nc2ccc(Cl)c(-c3ccccn3)c2)c(Cl)c1 [GDC-0449, Vismodegib]	–	–	completely displaced	only partially displaced	–	–	–	–	–
Cc1c(C(=O)Nc2ccc(N3C[C@@H](C)O[C@@H](C)C3)nc2)cccc1-c1ccc(OC(F)(F)F)cc1 [LDE-225, Erismodegib]	–	–	completely displaced	largely ineffective	–	–	–	too weak	–
CC1=C2C[C@H]3[C@@H](CC=C4C[C@@H](O)CC[C@@]43C)[C@@H]2CC[C@]12O[C@@H]1C[C@H](C)CN[C@H]1[C@H]2C [cyclopamine]	–	–	completely displaced	completely displace	–	–	inhibits the aggregation of βarr2-GFP	–	strong inhibition
